In ChEMBL document CHEMBL3102739, “Synthesis and antiproliferative activity of conformationally restricted 1,2,3-triazole analogues of combretastatins in the sea urchin embryo model and against human cancer cell lines” (Bioorg Med Chem, 2014):

Assays:
[1] = tested on: Paracentrotus lividus; assay: Antimitotic activity against sea urchin embryo model assessed as cleavage arrest of fertilized egg compound treated at 8 to 20 mins post-fertilization and 45 to 55 mins prior to first mitotic cycle completion measured 2.5 to 5.5 hrs post-fertilization; type: functional
In short: (§1)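 Fertilized eggs are exposed 8–20 min after fertilization to 2-fold decreasing concentrations. Stocks are 10 mM in DMSO, then diluted 10-fold in 95% EtOH; final DMSO is at most 0.05% and EtOH at most 1%. Embryos are kept as a monolayer, up to 2000 embryos/mL, in filtered seawater at room temperature. The value is the threshold concentration giving cleavage alteration, embryo death before hatching or full mitotic arrest. Duplicates were run.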

[2] = Growth inhibition of human NCI60 cells at 10 uM after 48 hrs by SRB assay; type: functional; conditions: NCI60, 48 h, values are per cent of control
[3] = tested on: Paracentrotus lividus; assay: Antimitotic activity against sea urchin embryo model assessed as cleavage alteration of fertilized egg compound treated at 8 to 20 mins post-fertilization and 45 to 55 mins prior to first mitotic cycle completion measured 2.5 to 5.5 hrs post-fertilization; type: functional; in short: as §1
[4] = tested on: Paracentrotus lividus; assay: Antimitotic activity against sea urchin embryo free-swimming blastula model assessed as embryo spinning compound treated at 8 to 10 hrs post-fertilization measured after 0.25 to 20 hrs; type: functional, Blastula stage
[5] = Growth inhibition of human HCC2998 cells after 48 hrs by SRB assay; type: functional; conditions: HCC 2998, 48 h
[6] = tested on: IGROV-1; assay: Growth inhibition of human IGROV1 cells after 48 hrs by SRB assay; type: functional; conditions: IGROV-1, 48 h
[7] = tested on: DU-145; assay: Growth inhibition of human DU145 cells after 48 hrs by SRB assay; type: functional; conditions: DU-145, 48 h
[8] = tested on: HCT-15; assay: Growth inhibition of human HCT15 cells after 48 hrs by SRB assay; type: functional; conditions: HCT-15, 48 h
[9] = tested on: SF-268; assay: Growth inhibition of human SF268 cells after 48 hrs by SRB assay; type: functional; conditions: SF-268, 48 h
[10] = tested on: MDA-MB-231; assay: Growth inhibition of human MDA-MB-231 cells after 48 hrs by SRB assay; type: functional; conditions: MDA-MB-231, 48 h
[11] = tested on: CAKI-1; assay: Growth inhibition of human CAKI-1 cells after 48 hrs by SRB assay; type: functional; conditions: CAKI-1, 48 h
[12] = tested on: MOLT-4; assay: Growth inhibition of human MOLT4 cells after 48 hrs by SRB assay; type: functional; conditions: MOLT-4, 48 h
[13] = tested on: A498; assay: Growth inhibition of human A498 cells after 48 hrs by SRB assay; type: functional; conditions: A498, 48 h
[14] = tested on: SR; assay: Growth inhibition of human SR cells after 48 hrs by SRB assay; type: functional
[15] = tested on: UACC-62; assay: Growth inhibition of human UACC62 cells after 48 hrs by SRB assay; type: functional; conditions: UACC-62, 48 h
[16] = tested on: K562; assay: Growth inhibition of human K562 cells after 48 hrs by SRB assay; type: functional; conditions: K562, 48 h
[17] = tested on: 786-0; assay: Growth inhibition of human 786-0 cells after 48 hrs by SRB assay; type: functional; conditions: 786-0, 48 h
[18] = tested on: KM12; assay: Growth inhibition of human KM12 cells after 48 hrs by SRB assay; type: functional; conditions: KM12, 48 h
[19] = Growth inhibition of human UACC257 cells after 48 hrs by SRB assay; type: functional; conditions: UACC-257, 48 h
[20] = tested on: PC-3; assay: Growth inhibition of human PC3 cells after 48 hrs by SRB assay; type: functional; conditions: PC-3, 48 h
[21] = tested on: NCI-H322M; assay: Growth inhibition of human NCI-H322M cells after 48 hrs by SRB assay; type: functional
[22] = tested on: M14; assay: Growth inhibition of human M14 cells after 48 hrs by SRB assay; type: functional; conditions: M14, 48 h
[23] = tested on: SK-MEL-5; assay: Growth inhibition of human SK-MEL-5 cells after 48 hrs by SRB assay; type: functional; conditions: SK-MEL-5, 48 h
[24] = tested on: RPMI-8226; assay: Growth inhibition of human RPMI8226 cells after 48 hrs by SRB assay; type: functional; conditions: RPMI-8226, 48 h
[25] = tested on: COLO 205; assay: Growth inhibition of human COLO205 cells after 48 hrs by SRB assay; type: functional; conditions: COLO 205, 48 h
[26] = tested on: OVCAR-8; assay: Growth inhibition of human OVCAR8 cells after 48 hrs by SRB assay; type: functional; conditions: OVCAR-8, 48 h
[27] = Growth inhibition of human RXF393 cells after 48 hrs by SRB assay; type: functional; conditions: RXF 393, 48 h
[28] = tested on: SK-MEL-28; assay: Growth inhibition of human SK-MEL-28 cells after 48 hrs by SRB assay; type: functional; conditions: SK-MEL-28, 48 h
[29] = tested on: HCT-116; assay: Growth inhibition of human HCT116 cells after 48 hrs by SRB assay; type: functional; conditions: HCT-116, 48 h
[30] = Growth inhibition of human SF539 cells after 48 hrs by SRB assay; type: functional; conditions: SF-539, 48 h
[31] = tested on: SW-620; assay: Growth inhibition of human SW620 cells after 48 hrs by SRB assay; type: functional; conditions: SW-620, 48 h
[32] = tested on: CCRF-CEM; assay: Growth inhibition of human CCRF-CEM cells after 48 hrs by SRB assay; type: functional
[33] = Growth inhibition of human NCI-ADR-RES cells after 48 hrs by SRB assay; type: functional
[34] = tested on: MDA-MB-468; assay: Growth inhibition of human MDA-MB-468 cells after 48 hrs by SRB assay; type: functional; conditions: MDA-MB-468, 48 h
[35] = tested on: MDA-MB-435; assay: Growth inhibition of human MDA-MB-435 cells after 48 hrs by SRB assay; type: functional; conditions: MDA-MB-435, 48 h
[36] = Growth inhibition of human Hs578T cells after 48 hrs by SRB assay; type: functional; conditions: Hs-578T
[37] = tested on: NCI-H226; assay: Growth inhibition of human NCI-H226 cells after 48 hrs by SRB assay; type: functional; conditions: NCI-H226, 48 h
[38] = tested on: HT-29; assay: Growth inhibition of human HT-29 cells after 48 hrs by SRB assay; type: functional; conditions: HT-29, 48 h
[39] = tested on: SN12C; assay: Growth inhibition of human SN12C cells after 48 hrs by SRB assay; type: functional
[40] = Growth inhibition of human UO31 cells after 48 hrs by SRB assay; type: functional; conditions: UO-31, 48 h
[41] = tested on: NCI-H522; assay: Growth inhibition of human NCI-H522 cells after 48 hrs by SRB assay; type: functional; conditions: NCI-H522, 48 h
[42] = tested on: SK-OV-3; assay: Growth inhibition of human SKOV3 cells after 48 hrs by SRB assay; type: functional; conditions: SK-OV-3, 48 h
[43] = tested on: A549; assay: Growth inhibition of human A549 cells after 48 hrs by SRB assay; type: functional; conditions: A549, 48 h
[44] = Growth inhibition of human OVCAR4 cells after 48 hrs by SRB assay; type: functional; conditions: OVCAR-4, 48 h
[45] = Growth inhibition of human OVCAR5 cells after 48 hrs by SRB assay; type: functional; conditions: OVCAR-5, 48 h
[46] = tested on: SNB-19; assay: Growth inhibition of human SNB19 cells after 48 hrs by SRB assay; type: functional; conditions: SNB-19, 48 h
[47] = tested on: SF-295; assay: Growth inhibition of human SF295 cells after 48 hrs by SRB assay; type: functional; conditions: SF-295, 48 h
[48] = tested on: OVCAR-3; assay: Growth inhibition of human OVCAR3 cells after 48 hrs by SRB assay; type: functional; conditions: OVCAR-3, 48 h
[49] = tested on: NCI-H460; assay: Growth inhibition of human NCI-H460 cells after 48 hrs by SRB assay; type: functional; conditions: NCI-H460, 48 h
[50] = tested on: HOP-62; assay: Growth inhibition of human HOP62 cells after 48 hrs by SRB assay; type: functional; conditions: HOP-62, 48 h
[51] = tested on: ACHN; assay: Growth inhibition of human ACHN cells after 48 hrs by SRB assay; type: functional
[52] = tested on: SNB-75; assay: Growth inhibition of human SNB75 cells after 48 hrs by SRB assay; type: functional; conditions: SNB-75, 48 h
[53] = tested on: HL-60(TB); assay: Growth inhibition of human HL-60(TB) cells after 48 hrs by SRB assay; type: functional; conditions: HL-60, 48 h
[54] = tested on: MCF7; assay: Growth inhibition of human MCF7 cells after 48 hrs by SRB assay; type: functional; conditions: MCF7, 48 h
[55] = tested on: BT-549; assay: Growth inhibition of human BT549 cells after 48 hrs by SRB assay; type: functional; conditions: BT-549, 48 h

## COc1ccc(-c2c(C(=O)O)nnn2-c2cc(OC)c(OC)c(OC)c2)cc1
[1]
  EC: >4 µM
[2]
  growth, % of control at 10 µM: 99.4%
[3]
  EC: >4 µM
[4]
  EC: >4 µM

## COc1ccc(-c2cnnn2-c2cc(OC)c3c(c2OC)OCO3)cc1
[1]
  EC: >4 µM
[3]
  EC: 1 µM
[4]
  EC: >4 µM

## COc1ccc(/C=C\c2cc(OC)c3c(c2)OCO3)cc1O [Combretastatin A-2]
[1]
  EC: 0.01 µM
[3]
  EC: 0.002 µM
[4]
  EC: 0.05 µM

## COc1ccc(-n2nnc(C#N)c2-c2cccc(OC)c2)cc1
[1]
  EC: 1 µM
[3]
  EC: 0.2 µM
[4]
  EC: 5 µM

## COc1ccc(-c2cnnn2-c2cc(OC)c3c(c2)OCO3)cc1
[5]
  GI50: 258 nM
[6]
  GI50: 123 nM
[7]
  GI50: 232 nM
[8]
  GI50: 45 nM
[9]
  GI50: 611 nM
[10]
  GI50: 135 nM
[11]
  GI50: 98 nM
[12]
  GI50: 122 nM
[13]
  GI50: 49 nM
[14]
  GI50: 41 nM
[15]
  GI50: 72 nM
[16]
  GI50: 41 nM
[17]
  GI50: 363 nM
[18]
  GI50: 60 nM
[19]
  GI50: 74900 nM
[20]
  GI50: 150 nM
[21]
  GI50: 673 nM
[22]
  GI50: 61 nM
[23]
  GI50: 235 nM
[24]
  GI50: 253 nM
[25]
  GI50: 53 nM
[26]
  GI50: 284 nM
[27]
  GI50: 157 nM
[28]
  GI50: 725 nM
[29]
  GI50: 64 nM
[30]
  GI50: 95 nM
[31]
  GI50: 56 nM
[32]
  GI50: 132 nM
[1]
  EC: 0.1 µM
[33]
  GI50: 38 nM
[34]
  GI50: 62 nM
[35]
  GI50: 22 nM
[36]
  GI50: 154 nM
[37]
  GI50: 4670 nM
[3]
  EC: 0.01 µM
[38]
  GI50: 40 nM
[39]
  GI50: 486 nM
[40]
  GI50: 692 nM
[41]
  GI50: 21 nM
[42]
  GI50: 271 nM
[43]
  GI50: 88 nM
[44]
  GI50: 4170 nM
[45]
  GI50: 374 nM
[46]
  GI50: > 100000 nM
[47]
  GI50: 73 nM
[48]
  GI50: 53 nM
[49]
  GI50: 55 nM
[4]
  EC: 0.5 µM
[50]
  GI50: 125 nM
[51]
  GI50: 607 nM
[52]
  GI50: 119 nM
[53]
  GI50: 51 nM
[54]
  GI50: 47 nM
[55]
  GI50: 160 nM

## COc1ccc(-c2c(C#N)nnn2-c2cc(OC)c(OC)c(OC)c2)cc1
[1]
  EC: >4 µM
[3]
  EC: >4 µM
[4]
  EC: >4 µM

## Clc1cccc(-n2nncc2-c2ccccc2)c1
[1]
  EC: >4 µM
[3]
  EC: >4 µM
[4]
  EC: >4 µM

## COc1ccc(-n2nnc(C#N)c2-c2cc(OC)c(OC)c(OC)c2)cc1
[1]
  EC: >4 µM
[3]
  EC: 1 µM
[4]
  EC: >4 µM

## COc1ccc(-n2nnc(N)c2-c2cc(OC)c(OC)c(OC)c2)cc1
[1]
  EC: >4 µM
[2]
  growth, % of control at 10 µM: 90.1%
[3]
  EC: 4 µM
[4]
  EC: >4 µM

## COc1cc(-c2c(C(N)=O)nnn2-c2cc(OC)c(OC)c(OC)c2)cc(OC)c1OC
[1]
  EC: >4 µM
[2]
  growth, % of control at 10 µM: 102%
[3]
  EC: >4 µM
[4]
  EC: >4 µM
